Measurements as given in ChEMBL document CHEMBL1157854, “In-vivo analgesic and anti-inflammatory activities of newly synthesized benzimidazole derivatives” (2010).

Assays:
Rattus norvegicus [1] = assay: Antiinflammatory activity in albino rat assessed as inhibition of carrageenan-induced paw oedema at 100 mg/kg, po measured after 30 mins of carrageenan challenge relative to control; format: functional; conditions: 0.5 h
Procedure, shortened: (§1)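 Rat hind paw oedema induced by 0.1 mL 1% carrageenan injected subplantar into the right hind paw. Paw volume measured plethysmographically before carrageenan and at 30, 60, 120 and 180 min after. Percent oedema inhibition calculated versus a saline control group. Six animals per group, mean ± SE; one-way ANOVA with Tukey–Kramer test, p < 0.01.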

Rattus norvegicus [2] = assay: Antiinflammatory activity in albino rat assessed as inhibition of carrageenan-induced paw oedema at 100 mg/kg, po measured after 60 mins of carrageenan challenge relative to control; format: functional; conditions: 1 h; procedure, shortened: as §1
Rattus norvegicus [3] = assay: Antiinflammatory activity in albino rat assessed as inhibition of carrageenan-induced paw oedema at 100 mg/kg, po measured after 120 mins of carrageenan challenge relative to control; format: functional; conditions: 2 h; procedure, shortened: as §1
Rattus norvegicus [4] = assay: Antiinflammatory activity in albino rat assessed as inhibition of carrageenan-induced paw oedema at 100 mg/kg, po measured after 180 mins of carrageenan challenge relative to control; format: functional; conditions: 3 h; procedure, shortened: as §1
Mus musculus = assay: Analgesic activity in Swiss albino mouse assessed as protection against acetic acid-induced writhing at 100 mg/kg, po administered 1 hr prior to acetic acid challenge relative to control measured after 3 hrs; format: functional
Procedure, shortened: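 Swiss albino mice (20–25 g), six per group. Baseline writhes counted over 20 min starting 5 min after ip 0.6% acetic acid (10 ml/kg); the same mice were dosed orally the next day, 1 h before acetic acid, and writhes counted again. Protection = (1 − […]) × 100. Mean ± SE; one-way ANOVA with Tukey–Kramer test, p < 0.01.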

Rattus norvegicus [5] = organism: Rattus norvegicus; assay: animal or person; conditions: albino, po, 2 h, read-out: INH
Rattus norvegicus [6] = organism: Rattus norvegicus; assay: animal or person; conditions: albino, po, 0.5 h, read-out: INH
Rattus norvegicus [7] = organism: Rattus norvegicus; assay: animal or person; conditions: albino, po, 3 h, read-out: INH
Rattus norvegicus [8] = organism: Rattus norvegicus; assay: animal or person; conditions: albino, po, 1 h, read-out: INH

| Compound | inhibition in vivo at 100 mg/kg (Rattus norvegicus [1]) [%] | inhibition in vivo at 100 mg/kg (Rattus norvegicus [2]) [%] | inhibition in vivo at 100 mg/kg (Rattus norvegicus [3]) [%] | inhibition in vivo at 100 mg/kg (Rattus norvegicus [4]) [%] | Activity (Mus musculus) [%] | inhibition in vivo at 50 mg/kg (Rattus norvegicus [5]) [%] | inhibition in vivo at 50 mg/kg (Rattus norvegicus [6]) [%] | inhibition in vivo at 50 mg/kg (Rattus norvegicus [7]) [%] | inhibition in vivo at 50 mg/kg (Rattus norvegicus [8]) [%] |
| --- | --- | --- | --- | --- | --- | --- | --- | --- | --- |
| Clc1cccc(NCc2nc3ccccc3[nH]2)c1 | 15.3 | 26.6 | 41.1 | 44.4 | 81.33 |  |  |  |  |
| O=[N+]([O-])c1ccc2nc(CNc3ccc(Br)cc3)[nH]c2c1 | 15.3 | 20 | 23.5 | 22.2 | 79 |  |  |  |  |
| Brc1ccc2nc(CNc3ccccc3)[nH]c2c1 | 7.6 | 26.6 | 29.4 | 22.2 | 80 |  |  |  |  |
| Brc1ccc(NCc2nc3ccc(Br)cc3[nH]2)cc1 |  | 20 | 23.5 | 16.6 | 85.66 |  |  |  |  |
| COc1ccc(NCc2nc3ccc(Br)cc3[nH]2)cc1 |  | 13.3 | 17.6 | 12.5 | 83.33 |  |  |  |  |
| Cc1ccc(NCc2nc3ccc(Br)cc3[nH]2)cc1 | 7.6 | 20 | 23.5 | 16.6 | 88 |  |  |  |  |
| COc1ccc(NCc2nc3ccccc3[nH]2)cc1 | 7.6 | 26.6 | 29.4 | 33.3 | 83.33 |  |  |  |  |
| Clc1ccccc1NCc1nc2ccc(Br)cc2[nH]1 |  | 20 | 23.5 | 22.2 | 80 |  |  |  |  |
| Clc1cccc(NCc2nc3ccc(Br)cc3[nH]2)c1 | 7.6 | 26.6 | 17.6 | 16.6 | 89 |  |  |  |  |
| c1ccc(NCc2nc3ccccc3[nH]2)cc1 | 7.6 | 26.6 | 41.1 | 38.8 | 72.33 |  |  |  |  |
| CS(=O)(=O)Nc1ccc([N+](=O)[O-])cc1Oc1ccccc1 [NIMESULIDE] |  |  |  |  |  | 41.1 | 15.3 | 44.4 | 26.6 |
